Screening data from PubChem.
IMP-1 inh = inhibitors of Pseudomonas aeruginosa IMP-1 metallo-beta-lactamase | purified IMP-1, nitrocefin hydrolysis, epi-absorbance fluorescence | inhibition, % at 5.6 µM | hit rate 0.45% among 290,000 | AID 1556;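 active = inhibition above the mean plus 3 SD of all compounds in the same screening run, cut at about 4.5% in these data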
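system = purified recombinant IMP-1 beta-lactamase | amount = 0.2 nM IMP-1, as dispensed | medium = HEPES buffer pH 7.1 with ZnSO4 and Brij 35 | times = 25 °C, 15 min preincubation, 25 min reaction | detection = plate fluorescence quenching by hydrolysis product, ex 480/em 530 nm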
MEX-5 binding = C. elegans MEX-5 TCR-2 RNA binding activity | AID 1832 | MEX-5/FITC-TCR2 RNA binding, fluorescence polarization; active compounds read low | hit rate 0.38% among 300,000 | activity score (negative = inhibition of binding), % at 10 µM | Q9XUB2;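 active = inhibition past about -25% in most replicates, and total fluorescence under double the plate's negative control median, limit read from the data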
VIM-2 inhibitor = inhibitors of Pseudomonas aeruginosa VIM-2 metallo-beta-lactamase; purified VIM-2, nitrocefin hydrolysis, epi-absorbance fluorescence; inhibition, % at 5.6 µM; hit rate 0.89% among 290,000; AID 1527;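 active = inhibition above the mean of all tested compounds plus 3 SD, cutoff set per screening run, cut at about 7.5% in these data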;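 also: red hydrolysis product quenches plate fluorescence so inhibitors raise well fluorescence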
GLD-1 TGE inh = GLD-1-TGE RNA interaction inhibition (C. elegans) | inhibition, % at 5.96 µM | AID 2280 | hit rate 0.44% among 320,000 | purified GLD-1 + fluorescein TGE RNA, fluorescence polarization;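 active = percent inhibition above a per-plate cutoff, the plate mean of test compounds plus 3 SD, cut at about 30% in these data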
Target sequence (Q17339 whole entry, looked up): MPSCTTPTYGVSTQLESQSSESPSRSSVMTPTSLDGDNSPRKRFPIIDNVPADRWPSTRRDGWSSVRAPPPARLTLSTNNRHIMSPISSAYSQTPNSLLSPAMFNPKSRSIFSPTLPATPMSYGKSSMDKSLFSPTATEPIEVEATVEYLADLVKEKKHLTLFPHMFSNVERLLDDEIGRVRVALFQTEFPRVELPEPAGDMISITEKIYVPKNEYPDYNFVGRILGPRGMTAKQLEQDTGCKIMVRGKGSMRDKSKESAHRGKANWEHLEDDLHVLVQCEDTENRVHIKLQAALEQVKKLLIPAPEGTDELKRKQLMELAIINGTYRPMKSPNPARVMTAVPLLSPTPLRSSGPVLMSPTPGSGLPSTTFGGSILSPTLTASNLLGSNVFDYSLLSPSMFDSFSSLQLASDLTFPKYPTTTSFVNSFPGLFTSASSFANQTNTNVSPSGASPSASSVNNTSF
EBV gp42 inh = blocks Epstein-Barr virus glycoprotein 42 binding | AID 1085 | Fluorescence polarization binding assay, mP read-out | inhibition, % (tested at 21.74 µM) | Q1HVG2 | hit rate 0.42% among 220,000; in the data active = inhibition above about 50%
Target sequence (Q1HVG2 whole entry, looked up): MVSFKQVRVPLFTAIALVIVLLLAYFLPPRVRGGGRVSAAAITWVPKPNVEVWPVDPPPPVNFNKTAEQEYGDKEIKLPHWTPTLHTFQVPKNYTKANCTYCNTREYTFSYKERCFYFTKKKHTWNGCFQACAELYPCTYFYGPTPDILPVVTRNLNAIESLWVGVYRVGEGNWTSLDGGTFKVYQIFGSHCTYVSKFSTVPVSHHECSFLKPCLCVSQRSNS
Bcl-xL primary = Bcl-xL (human) inhibition | GST-Bcl-xL / FITC-Bim BH3 peptide fluorescence polarization | hit rate 0.7% among 320,000 | inhibition, % at 10.9 µM | Q07817;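 active = inhibition above the mean of all tested compounds plus 3 SD, cutoff set per campaign, cut at about 30% in these data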;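 also: inhibitors lower millipolarization by displacing the labeled peptide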
Numbers stand for hits; n = inactive; u = inconclusive; x = no result shown. Most compounds without a hit are left out; they make up all but 2.2% or so of the library.

SMILES | IMP-1 inh | MEX-5 binding | VIM-2 inhibitor | GLD-1 TGE inh | EBV gp42 inh | Bcl-xL primary
O=c1[nH]c(/C=C\c2ccc(O)c(O)c2)nc(O)c1[N+](=O)[O-] | n | -30 | n | x | x | x
COCCCN(C(=O)c1cc(C)oc1C)c1c(N)n(CC(C)C)c(=O)[nH]c1=O | x | x | x | n | x | n
Cc1nc(NCC(c2ccccc2)N(C)C)c2c(C)c(C)sc2n1 (stereo not drawn) | n | n | 7.8 | n | x | n
CCOC(=O)C(OC(=O)c1sc(=S)n(C)c1C)C(C)=O (stereo not drawn) | n | n | 9.2 | n | n | n
CC(=O)C1=C(c2ccccc2)NC(=S)NC1c1ccc(O)c(O)c1 (stereo not drawn) | n | n | n | n | n | n
COc1ccc(Nc2nc3ccccc3nc2NS(=O)(=O)c2cccs2)c(OC)c1 | n | -40 | n | n | n | n
CC1CN(CCCCOc2ccc(Cl)c3ccccc23)CC(C)O1 (stereo not drawn) | 4.5 | n | n | n | x | n
COC(=O)c1ccc(N(C(=O)c2ccco2)C(C(=O)NC2CCCC2)c2ccco2)cc1 (stereo not drawn) | 4.5 | n | n | n | n | n
CCOC(=O)N1CCC(NC(=O)c2cc3c(=O)n(C)c4ccccc4c3n2C)CC1 | n | n | n | n | n | n
COC(=O)C1=C(C)N(c2ccccc2)/C(=C/c2ccco2)C1=O | n | -28 | n | n | n | n
O=C1N=c2ccc([N+](=O)[O-])cc2=C1c1sc(=O)[nH]c1O | n | -59 | n | n | x | n
Cc1cc(C)n2cc(CSc3nc4ccccc4s3)nc2n1 | n | n | 10.5 | n | n | n
N#CC1=C(N)C(C#N)(C#N)[C@H](c2ccoc2)[C@H]2CN(Cc3ccccc3)CC=C12 | n | -46 | n | 75 | 90 | 114
COc1cc(/C=N/NC(=O)c2cc(-c3ccco3)nc3ccccc23)cc(OC)c1O | n | n | n | n | n | n
Cc1cc(NS(=O)(=O)c2ccc(NC(=O)Cc3cccs3)cc2)no1 | n | n | n | n | n | n
Cc1ccc(C(=O)N/C(=C\c2ccco2)C(=O)NCCCn2ccnc2)cc1C | 9.7 | n | n | n | n | n
COCCn1c(C)cc(C(=O)CSc2cc(C)c3ccccc3n2)c1C | 5.7 | n | n | n | n | n
CC(=O)c1ccc(Nc2c3c(nc4ccccc24)CCCC3)cc1 | n | n | n | n | 86 | n
CCn1c(CN(C)c2ccccc2)nc2ccccc21 | n | n | n | n | x | n
O=C(Cn1cnc2c(NC(=O)OCc3ccccc3)ncnc21)NCc1ccccn1 | x | x | x | n | x | n
CC(=O)OCCCNc1cc(Sc2nc3ccccc3s2)c2nonc2c1[N+](=O)[O-] | n | n | n | n | 78 | n
C=CCn1c(-c2sccc2C)n[nH]c1=S | n | n | 8.8 | n | n | n
COc1ccc2c(c1)CC/C(=C/c1ccco1)C2=O | n | n | n | n | n | n
CCSc1ncc(Cl)c(C(=O)Nc2ccc(S(N)(=O)=O)cc2)n1 | n | n | 8.6 | n | x | n
CC(C)Oc1cc(C(=O)NC2CCCCC2)c2ccccc2n1 | n | n | n | n | x | n
SMILES | IMP-1 inh | MEX-5 binding | VIM-2 inhibitor | GLD-1 TGE inh | EBV gp42 inh | Bcl-xL primary
Cn1c(C(=O)N[C@@H](C(=O)O)c2ccccc2)cc2cc(F)ccc21 | n | n | n | n | x | n
O=C(COC(=O)c1c2c(nc3ccccc13)/C(=C\c1cccs1)CCC2)Nc1ccccc1 | n | n | n | n | n | n
COC(=O)c1cc2ccccn2c2c(C(=O)OC)c(C(=O)OC)cc1-2 | n | n | n | n | n | n
C[C@@H](C(=O)Nc1nc(-c2ccccn2)cs1)N1C(=O)C2CCCCC2C1=O (stereo partly drawn) | 11 | n | n | n | n | n
COc1ccc(NC(=O)CCS(=O)(=O)c2ccc(OC)cc2)cc1 | n | n | n | n | n | n
NNc1nnc2c3cc(F)ccc3n(CCc3ccccc3)c2n1 | n | n | n | n | x | n
NC(=O)c1c(NC(=O)C2CC=CCC2C(=O)O)sc2c1CCCCC2 (stereo not drawn) | 5.7 | n | n | n | x | n
CN(C)S(=O)(=O)c1cccc(NC(=S)Nc2cccc3cnccc23)c1 | n | n | 12 | x | n | x
Cc1noc(C)c1NC(=O)N(C)C[C@H]1Oc2c(NS(=O)(=O)c3cn(C)cn3)cccc2C(=O)N([C@H](C)CO)C[C@@H]1C | x | x | x | n | x | x
N#CCSc1nc2cc(C(=O)N3CCCC3)ccc2c(=O)n1Cc1ccccc1 | n | n | n | n | n | n
CCCC(C(=O)Nc1cc(S(=O)(=O)N2CCOCC2)ccc1OC)c1ccccc1 (stereo not drawn) | n | n | n | n | x | n
Cc1nc(S/C(=C/c2ccc(-c3ccc(Cl)cc3)o2)C(=O)O)n[nH]1 | n | n | n | n | n | n
COCCn1c(C)cc(C(=O)CSc2nc3ccccc3c(=O)n2Cc2ccco2)c1C | n | n | n | n | n | n
NC(=S)Nc1cccc2cc3ccccc3cc12 | n | n | n | n | n | 57
COC(=O)c1ccc(NC(=O)c2ccc(NC(=O)c3ccco3)cc2)cc1 | 4.7 | n | n | n | x | n
CC(C)OCCCn1c(-c2ccco2)nc2nc3ccccc3nc21 | n | x | n | n | n | 35
CC1CCCCC12NC(=O)N(CC(=O)N1CCN(C(=O)c3ccco3)CC1)C2=O (stereo not drawn) | x | x | x | n | x | n
Cc1cc(C(=O)NCC(=O)OCC(=O)NCC2CCCO2)ccc1[N+](=O)[O-] (stereo not drawn) | x | x | x | n | x | n
Cn1c(C(=O)NCCCN2CCN(c3ccccc3F)CC2)cc2c(=O)[nH]c3ccccc3c21 | n | n | 11 | n | n | n
CCC(C)[C@@H](N)C(=O)N/N=C/c1ccc2ncccc2c1 (stereo partly drawn) | n | n | 7.8 | n | n | n
C#CCOCCOCCOCCNc1nc(N2CCN(C(=O)[C@H]([C@@H](C)CC)n3cc([C@@H](N)CO)nn3)CC2)nc(N2CCN(C(=O)[C@H]([C@@H](C)CC)n3cc([C@@H](N)CC(C)C)nn3)CC2)n1 | n | -38.4 | n | n | n | 43.4
Cc1ccc(C)c(NC(=O)CN2C(=O)NC(C)(c3ccc4c(c3)OCCO4)C2=O)c1 (stereo not drawn) | x | x | x | n | x | n
CCCCc1c(C)c(C#N)c2[nH]c3ccccc3n2c1=O | n | n | n | n | n | n
CCN(C[C@H]1N[C@@](Cc2ccccc2)(C(=O)OC)[C@H]2C(=O)N(Cc3ccccc3)C(=O)[C@@H]12)C(=O)Nc1ccc(Cl)cc1 | x | x | x | n | x | x
COc1ccc(NS(=O)(=O)c2ccc(OCC(=O)N3CCOCC3)cc2)cc1Cl | n | n | n | n | x | n
SMILES | IMP-1 inh | MEX-5 binding | VIM-2 inhibitor | GLD-1 TGE inh | EBV gp42 inh | Bcl-xL primary
CCNc1ccc2noc3c2c1C(=O)c1ccccc1-3 | n | u | n | 192 | 56 | 175
CNC(=O)COC(=O)CCC(=O)c1cccs1 | n | n | n | n | n | n
Cc1ccccc1-c1ccc(/C=C2/SC(N3CCOCC3)=NC2=O)o1 | n | u | n | n | n | n
O=C(O)c1ccccc1N/N=C/c1c(Sc2nnnn2-c2ccccc2)nc2ccccn2c1=O | n | -26 | n | n | n | n
CN(CC(=O)Nc1ccc(F)cc1)C(=O)c1ccc(N2C(=O)CCC2=O)cc1 | x | x | x | n | x | n
COn1c(-c2ccc(Cl)cc2)nc2ncccc21 | n | n | n | n | x | n
